Results taken from publication PMC3573810 (Drug Design, Development and Therapy, 2013).

Tests used:
[1] = system: Salmonella typhimurium TA1535; assay type: cell-based; conditions: NaN3 1 μg/plate alone, no bichalcophene
Method in brief: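 Overnight S. typhimurium TA1535 diluted 10−7, shaken 30 min at 37°C in phosphate buffer with NaN3 (1 μg/plate) plus test compound (10 and 20 μM, or 5 and 10 μM for two compounds) or NaN3 alone. Colonies counted on triplicate plates after 24 h and compared with untreated bacteria. ANOVA with Fisher's PLSD, P<0.05.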

[2] = system: Salmonella typhimurium TA1535; experiment: Antimutagenicity assay against sodium azide; assay type: cell-based
Method in brief: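 S. typhimurium TA1535 exposed at 37°C for 30 min to test compound (10 and 20 μM, or 5 and 10 μM for two compounds) and NaN3 (1 μg/plate). Pre-exposure adds NaN3 after the 30 min compound step; co-exposure combines all three together. Plated on minimal glucose agar; revertants counted after 48 h, triplicate. Mutant frequency = mutant colonies/viable colonies.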

[N-]=[N+]=[N-].[Na+] [NaN3, sodium azide]
Viability, % of control [1]: 105 % of control | Viability, colonies/plate [1]: 36.9 ± 4.3 colonies/plate | NaN3 mutagenicity, revertant colonies/plate ([2]; NaN3 1 μg/plate alone, spontaneous 34.3 ± 4.0): 384.7 ± 14.7 (0) revertant colonies/plate | Mutant frequency ([2]; NaN3 alone, mutant colonies (Table 6)/viable colonies (Table 3)): 10.43 (100)
